# Screening data from PubChem.
# Shown are actives, neighbours in structure and some others; about 1.5% of the full set was active somewhere.
# APJ antag: antagonists of human APJ apelin receptor | inhibition, % at 20 µM | CHO-K1 APJ beta-arrestin complementation, luminescence | 330,000 tested, 0.32% active;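 active = inhibition above about 40% at 20 µM, limit read from the data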;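 also: cells challenged with 10 nM apelin-13 agonist together with compound; plate controls were apelin-13 plus DMSO wells for no effect and DMSO wells lacking apelin-13 for full effect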
# iPSC survival up: increases survival of single human iPS cells; hiPSC single-cell survival, ATPlite luminescence; 100% = ROCK inhibitor wells, 0% = DMSO; 360,000 tested, 0.044% active; survival enhancement, % at 20 µM; in the data active = survival enhancement above about 18%;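 also: cells exposed to compounds for 16 hours before the ATP read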
# APJ ag: agonists of human APJ apelin receptor; CHO-K1 APJ PathHunter beta-arrestin, luminescence; 0% DMSO wells, 100% apelin; activation, % at 20 µM; 330,000 tested, 0.11% active; AID 2520; P35414;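 active = activation more than six SD over the plate average, tested at 20 µM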;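 also: 0% = DMSO alone and 100% = apelin-13 at 10 nM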
#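 Assay system: engineered CHO-K1 APJ arrestin reporter cells; Amount: 1000 CHO-K1 reporter cells seeded per well; Dosing: one dose, 20 µM compound, 1% DMSO; Times: compound stimulation 90 min at 25 °C, detection 60 min; Measured by: luminescent beta-gal fragment complementation, chemiluminescent substrate; Read-out: APJ–arrestin association signal; Controls: DMSO vs Apelin-13 10 nM.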
# CXCR6 inh: CXCR6 (human) receptor inhibition; O00574; CHO-K1 PathHunter CXCR6 beta-arrestin, luminescence; inhibition, % at 20 µM; 360,000 tested, 0.36% active; in the data active = inhibition above about 34%, passing the limit was not always enough;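 also: antagonist mode with CXCL16 agonist at 10 nM final; 0% = 10 nM CXCL16 with DMSO and 100% = unstimulated wells without agonist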
# Target sequence (O00574 whole entry, looked up): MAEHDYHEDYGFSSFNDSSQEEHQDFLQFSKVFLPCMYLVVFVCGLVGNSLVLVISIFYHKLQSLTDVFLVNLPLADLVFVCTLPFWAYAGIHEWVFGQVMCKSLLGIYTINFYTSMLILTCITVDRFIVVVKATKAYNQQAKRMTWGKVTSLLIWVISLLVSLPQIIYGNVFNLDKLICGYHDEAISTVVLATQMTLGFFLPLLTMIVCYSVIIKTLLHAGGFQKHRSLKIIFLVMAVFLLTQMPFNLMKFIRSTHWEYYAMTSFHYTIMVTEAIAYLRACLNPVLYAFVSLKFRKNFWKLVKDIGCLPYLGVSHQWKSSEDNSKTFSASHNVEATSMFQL
# CCR6 antagonist: antagonists of human CCR6 receptor; CHO-K1 CCR6 PathHunter beta-arrestin, luminescence, CCL20-stimulated; AID 493098; 340,000 tested, 0.49% active; P51684; inhibition, % at 20 µM;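 active = compounds whose inhibition of the agonist-driven luminescence signal at 20 µM reaches about 50%, limit read from the data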;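 also: cells stimulated with CCL20 at 14 nM final; plate controls were DMSO with CCL20 for no effect and DMSO without agonist for full effect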
# EBI2 antag: blocks human EBI2 receptor beta-arrestin signaling; EBI2 beta-arrestin recruitment, luminescence, 7a,25-OHC stimulated; inhibition, % at 5 µM; 360,000 tested, 0.81% active; AID 651636; in the data active = inhibition above about 38%;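 also: enzyme fragment complementation signal reports receptor beta-arrestin coupling in cells; 0% = agonist plus DMSO wells and 100% = wells without agonist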
# Target sequence (P32249 whole entry, looked up, the tested form may be a part): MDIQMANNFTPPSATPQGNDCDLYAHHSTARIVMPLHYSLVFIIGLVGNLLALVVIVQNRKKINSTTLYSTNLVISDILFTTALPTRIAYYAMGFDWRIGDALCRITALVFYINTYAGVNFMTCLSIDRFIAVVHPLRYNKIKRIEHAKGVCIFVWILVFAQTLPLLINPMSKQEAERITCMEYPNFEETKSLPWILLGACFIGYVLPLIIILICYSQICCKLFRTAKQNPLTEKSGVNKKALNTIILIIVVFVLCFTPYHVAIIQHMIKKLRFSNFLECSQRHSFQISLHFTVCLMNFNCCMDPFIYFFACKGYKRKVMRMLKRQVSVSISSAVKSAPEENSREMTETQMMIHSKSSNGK
# * = called active by the depositor; . = no result shown.
SMILES,APJ antag,iPSC survival up,APJ ag,CXCR6 inh,CCR6 antagonist,EBI2 antag
O=C(COC(=O)CNC(=O)c1ccccc1F)NC12CC3CC(CC(C3)C1)C2,-2.8,5.8,-4.0,-3.1,13.9,-5.2
CCN(CC)CCC(=O)N1C/C(=C/c2ccccc2)C(=O)/C(=C\c2ccccc2)C1,.,3.1,.,62.4*,65.5*,52.2*
COc1ccc(C(=O)/C(C#N)=N/Nc2ccc([N+](=O)[O-])cc2)cc1,72.6*,-0.3,-9.5,66.7*,76.3*,-5.2
CCN(CC)c1ccc(/C=C2/SC(=O)N(C(C)C)C2=O)o1,.,-3.2,.,24.2,45.5,42.2*
O=c1[nH]c(-c2ccccn2)nc2sc(-c3ccccc3)cc12,.,-1.3,.,24.9,35.7,86.6*
O=C(NCC(c1ccco1)N1CCc2ccccc2C1)c1ccccc1 (stereo not drawn),22.6,-0.2,3.8,2.6,14.0,-3.7
O=C1/C(=C\c2ccccc2)CN(C(=O)CCN2CCCCC2)C/C1=C/c1ccccc1,.,3.5,.,66.4*,81.9*,52.3*
Cc1ccc(NC(=O)C2CCN(S(=O)(=O)c3ccc4c(c3)OCCCO4)CC2)nc1,15.7,-0.3,-2.2,-11.4,2.0,-8.4
O=C(COC(=O)c1ccccc1C(=O)c1ccc(Cl)c([N+](=O)[O-])c1)NC1CC1,18.7,36.5*,2.2,29.8,27.5,12.3
COc1ccc(NC(=O)C2CCC(CNS(=O)(=O)c3cccs3)CC2)cc1OC (stereo not drawn),7.9,1.5,1.3,0.0,9.9,17.8
CCCCc1cc(=O)oc2cc(OCc3cc(OC)c(OC)c(OC)c3)c(Cl)cc12,-6.9,22.6*,-1.0,-7.0,7.3,-2.6
CCC(=O)NC(c1ccc(C)cc1)c1cc([N+](=O)[O-])c2cccnc2c1O (stereo not drawn),.,3.1,.,51.1*,48.4,-1.3
CC(=O)Nc1ccc(S(=O)(=O)NC(C)C(=O)OCC(=O)Nc2ccc(F)cc2Cl)cc1 (stereo not drawn),.,0.0,.,-1.6,.,-0.6
CC1=NN(C(=O)CSCc2ccccc2)C(O)(c2ccc(Cl)cc2)C1 (stereo not drawn),10.3,1.0,-2.6,1.2,20.2,1.2
CCCCNC(=O)N(O)C1N(/N=C/c2ccccc2OC)C(=S)SC1(C)C (stereo not drawn),17.9,0.1,-4.4,4.4,8.0,-6.7
CCC(C)(CN(C)C)OC(=O)c1ccccc1 (stereo not drawn),4.5,1.4,-3.8,4.4,-1.7,7.6
O=S(=O)(Nc1ccc(N=Nc2ccc(O)c3ccccc23)cc1)c1ccccc1,37.9,-1.0,-10.4,34.5,60.5*,46.9*
CCOCc1c(C(=O)Nc2ccccc2N2CCN(C)CC2)oc2ccccc12,7.9,0.3,-3.9,2.8,19.4,12.6
COc1cccc(C2CC(=O)N3CN(c4cccc(Cl)c4C)CSC3=C2C#N)c1OC (stereo not drawn),7.7,27.1*,2.8,-5.0,-0.1,-5.1
C=CCn1c(C2CC2)n[nH]c1=S,4.5,1.4,-1.4,-1.0,5.2,-3.8
O=C(c1ccoc1)N1CCN(c2cc(-c3cccc(F)c3)nc3cc(-c4cccc(Cl)c4)nn23)CC1,.,-0.9,.,-3.6,.,22.6
COc1cc(/C=C/C(=O)c2ccc([N+](=O)[O-])o2)ccc1O,-53.5,4.4,2.1,15.0,74.8*,-24.4
CCN(CC(=O)NCC(=O)Nc1ccc(Br)cc1C)Cc1ccccc1,-1.8,0.8,-6.0,-2.9,16.0,9.4
O=C1C=CC(=O)N1c1ccc(-c2nc3ccccc3o2)cc1,.,1.0,.,60.5*,.,-1.6
CC1(C)C2CC[C@]3(C)C(CC=C4[C@@H]5C[C@@](C)(CO)[C@@H]6C[C@@]5(CC[C@]43C)C(=O)O6)[C@@]2(C)CC[C@@H]1O (stereo partly drawn),12.7,.,0.3,.,56.1*,.
SMILES,APJ antag,iPSC survival up,APJ ag,CXCR6 inh,CCR6 antagonist,EBI2 antag
COc1ccc(NS(=O)(=O)c2cccc(C(=O)O)c2)cc1,7.5,1.6,-4.2,-1.6,7.5,5.2
CCOC(=O)c1c(-c2cc(OC)c(OC)c(OC)c2)csc1NC(=O)c1ccccc1,.,1.2,.,3.2,.,25.5
COc1ccnc(CSC(N)=Nc2cccc(C(F)(F)F)c2)c1,.,-2.0,.,28.4,53.5*,-6.4
COc1cc(/C=C2\C(=O)N(c3ccc(NC(C)=O)cc3)N=C2c2ccccc2)ccc1O,39.7,1.5,-3.8,46.0*,48.0,9.0
COc1cccc(CNc2cc(CSc3ccc(Cl)cc3)nc(C)n2)c1,12.5,6.3,-2.6,-0.5,10.6,49.2*
Cc1ccc(S(=O)(=O)NC2=C(N3CCN(Cc4ccccc4)CC3)C(=O)c3ccccc3C2=O)cc1,-33.2,-1.3,2.3,5.0,54.3*,2.0
Cc1cc(Br)ccc1-n1[nH]c(C)c(C=Nc2cccc3nsnc23)c1=O,-22.2,-1.9,-4.4,32.9,51.9*,14.8
O=C1NC(=O)C2(CCC(C3CCCCC3)CC2)N1 (stereo not drawn),.,1.1,.,-4.1,4.0,10.2
O=C(c1cccnc1)N1CCN(C/C=C/c2ccccc2)CC1,4.8,-0.9,-1.7,-9.0,-2.6,6.3
CCC(C)c1ccccc1N=Cc1ccc2c(c1)OCO2 (stereo not drawn),-9.5,-0.5,-2.0,0.0,11.9,-3.9
CC1=NOC(=O)/C1=C\c1ccc(-c2ccc(Cl)cc2Cl)o1,-27.8,-2.7,35.1*,28.7,31.8,-25.7
O=C(c1[nH]nc2c1CCc1ccccc1-2)N1CCN(Cc2ccc3c(c2)OCO3)CC1,-2.5,-0.6,-0.1,3.1,15.1,83.3*
CCOC(=O)c1c(N)sc(N)c1C(=O)OCC,60.6*,-0.5,-11.5,16.8,23.3,11.8
Cc1cc(NC(=O)CC2CCCC2)n(-c2nc3ccccc3[nH]2)n1,13.6,-1.1,-1.3,31.4,22.3,5.4
CCC1=NN(C(=O)c2cccc(Br)c2)C(O)(c2ccc(Br)cc2)C1 (stereo not drawn),28.0,-0.1,-5.3,32.2,56.0*,13.1
CCNC(=S)Nc1ccc(OCc2nc3ccccc3s2)cc1,15.9,-0.3,-4.9,-3.9,0.8,25.6
O=C(CSC1=Nc2ccccc2C2CC=NN12)Nc1ccc2c(c1)OCO2 (stereo not drawn),.,-0.6,.,28.8,53.5*,5.1
Cc1ccc(OCC(=O)OCC(=O)NC2CCCCCC2)cc1C,.,-1.4,.,2.3,.,2.7
CCN1/C(=C\C=C2\C(=O)N(C)C(=S)N2C)Sc2ccccc21,12.6,-1.5,19.1*,23.2,37.8,20.9
Nc1c(N)c2ccccc2oc1=O,6.1,0.3,-1.0,-0.9,8.3,-12.9
Cc1ccc(N=C2C(=O)Nc3ccc(C)c(Br)c32)cc1,5.2,-0.1,-8.6,35.5,99.2*,1.8
CCOc1ccc(C(=O)NC(=S)N(Cc2ccccc2)Cc2ccccc2)cc1,.,-0.7,.,32.7,27.5,7.2
N#CCCN1CCCc2cc(N=Nc3ccc(C(F)(F)F)cc3)ccc21,30.5,0.5,-6.2,16.8,30.3,55.9*
O=C(Cn1[nH]c(=O)c2ccccc2c1=O)N1CCN(S(=O)(=O)c2ccc(Cl)cc2)CC1,21.8,0.0,-2.3,4.5,9.1,6.4
